Experimental data gathered from unrelated publications.
Compare with care: the assays were run in different laboratories.
Cell line: MCF7
Effect on: cell growth or viability

For CCOC(=O)c1nn(-c2cccc(Cl)c2)/c(=N/N=C(\C)c2ccc(NC(=O)c3ccc(Cl)cc3)cc2)s1, the viability was 73.5% (MTT; 78 nM).
For O=C(Nc1ccc(Oc2nnc(-c3ccc(Cl)cc3)c3ccccc23)cc1)c1cccc([N+](=O)[O-])c1, the cell death was 92% (MTT; 10 µM).
The viability of CCOC(=O)c1nn(-c2cccc(Cl)c2)/c(=N/N=C(\C)c2ccc(NC(=O)c3ccccc3)cc2)s1 is reported as 87.7% (MTT; 78 nM).
With COc1ccc(CNC[C@](O)(COCc2ccc(F)cc2)[C@@H]2CC[C@@H](C)C[C@H]2OCc2ccc(F)cc2)cc1 the inhibition was 98.4% (MTT; 30 µM, 72 h).
For CCN1CCN(Cc2ccc(Nc3ncc(F)c(-c4cc(F)c5nc(C)n(C(C)C)c5c4)n3)nc2)CC1, the EC50 was 0.009 µM (5 days).
For C[C@@H]1CC[C@@H]([C@@](O)(CNCc2ccccc2)COCc2ccc(F)cc2)[C@H](OCc2ccc(F)cc2)C1, the inhibition was 100% (MTT; 30 µM, 72 h).
S=C(Nc1ccccc1)Nc1ccc(Oc2nnc(-c3ccc(Cl)cc3)c3ccccc23)cc1 has a cell death of 97.3% (MTT; 5 µM).
C[C@@H]1CC[C@@H]([C@](O)(CNCc2ccccc2)COCc2ccccc2)[C@H](OCc2ccccc2)C1 has an inhibition of 83.2% (MTT; 30 µM, 72 h).
With CC(=O)c1nn(-c2ccccc2Cl)/c(=N/N=C(\C)c2ccc(NC(=O)c3ccccc3)cc2)s1 the viability was 7.5% (MTT; 0.312 µM).
The viability of CC(=NNC(=O)c1ccccc1Br)c1ccc(Nc2nnc(-c3ccc(Cl)cc3)c3ccccc23)cc1 is reported as 75.9% (MTT; 0.625 µM, 24 h).
COc1ccc(-c2cc(-c3cccc(Br)c3)c3c(=O)[nH]c(=O)[nH]c3n2)cc1 gave an IC50 of 13.7 µM (MTT; 48 h).
For CC(=O)Nc1ccc(/C(C)=N/N=c2\sc(C(C)=O)nn2-c2ccc(C)cc2)cc1, the viability was 5.39% (MTT; 10 µM).
With C[C@@H]1CC[C@@H]([C@](O)(CNCc2cccc3ccccc23)COCc2ccccc2)[C@H](OCc2ccccc2)C1 the inhibition was 87.7% (MTT; 30 µM, 72 h).
CC(=NNC(=O)c1ccncc1)c1ccc(Nc2nnc(-c3ccc(Cl)cc3)c3ccccc23)cc1 has a cell death of 94.4% (MTT; 2.5 µM).
For COc1cccc(CNC[C@@](C)(O)[C@@H]2CC[C@@H](C)C[C@H]2OCc2ccccc2)c1, the inhibition was 95.9% (MTT; 30 µM, 72 h).
CC(=O)c1nn(-c2ccc(C)cc2)/c(=N/N=C(\C)c2ccc(NC(=O)c3ccccc3)cc2)s1 gave a viability of 4.36% (MTT; 0.312 µM).
O=C(Nc1ccccc1)Nc1ccc(Oc2nnc(-c3ccc(Cl)cc3)c3ccccc23)cc1 gave a viability of 3.85% (MTT; 1.25 µM, 24 h).
C[C@@H]1CC[C@@H]([C@](C)(O)Cn2ccnc2)[C@H](OCc2ccccc2)C1 has an inhibition of 34.6% (MTT; 30 µM, 72 h).
CC(=O)Nc1ccc(Oc2nnc(-c3ccc(Cl)cc3)c3ccccc23)cc1 gave a cell death of 93.9% (MTT; 1.25 µM).
The IC50 of COc1ccc(-c2cc(-c3ccc(Br)cc3)c3c(=O)n(C)c(=O)n(C)c3n2)cc1 is reported as 29.4 µM (MTT; 48 h).
